Compounds with a hit are over-represented: about 2.6% of the library has one in this group of screens.
esBAF inh: Bmi1 luciferase reporter increase in mESCs, primary screen, esBAF inhibitor project, mouse ES cells, Bmi1 luciferase knock-in, single point. AID 602393, 2012. actives 2% (n = 350,000). reporter increase, % at 12.5 µM. 24 h; 100% = twice the neutral-well signal; in the data active means activation above about 40%; inconclusive means no clear call, values can overlap the other calls;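 further: 0% = median of the plate's neutral control wells and 100% = double that signal; a rise in the Bmi1 reporter signal indicates esBAF inhibition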
ASAP1 GAP inh: inhibitors of human ASAP1 ArfGAP activity, primary screen, biochemical, fluorescence polarization; Arf-GAP with SH3 domain, ANK repeat and PH domain-containing protein 1 (Homo sapiens), …; ASAP1-stimulated ARF1 GTP hydrolysis, GDP FP detection; inhibition, % at 16.5 µM; actives 0.19% (n = 360,000); AID 624377, 2012; in the data active means inhibition above about 25%;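 further: 0% = vehicle with enzyme and substrate and 100% = no enzyme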
Target sequence (Q9ULH1 325-724 limits assumed): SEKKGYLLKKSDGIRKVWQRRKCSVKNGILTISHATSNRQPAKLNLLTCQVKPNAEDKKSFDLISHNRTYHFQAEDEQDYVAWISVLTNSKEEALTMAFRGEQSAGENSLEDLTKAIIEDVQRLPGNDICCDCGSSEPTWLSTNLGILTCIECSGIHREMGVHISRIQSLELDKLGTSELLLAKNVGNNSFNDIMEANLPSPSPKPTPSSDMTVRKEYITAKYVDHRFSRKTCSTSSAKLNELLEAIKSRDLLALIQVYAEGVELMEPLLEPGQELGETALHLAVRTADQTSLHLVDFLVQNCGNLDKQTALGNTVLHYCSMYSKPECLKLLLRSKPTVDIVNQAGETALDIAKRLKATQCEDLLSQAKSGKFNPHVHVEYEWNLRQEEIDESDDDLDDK
ARFGAP1 inhibitor: inhibitors of rat ARFGAP1 GAP activity, primary screen, biochemical, fluorescence polarization, GDP tracer | ADP-ribosylation factor GTPase-activating protein 1 (Rattus norvegicus), Q62848 | Arfgap1-stimulated ARF1 GTP hydrolysis, GDP FP detection | inhibition, % at 16.5 µM | actives 0.26% (n = 360,000) | AID 651572, 2012;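 active means inhibition above a per-plate limit, mean inhibition of low control wells plus 3 SD, cut at about 25% in these data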;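 further: 0% = DMSO wells with enzyme and 100% = wells lacking Arfgap1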
Target sequence (Q62848 1-136 limits assumed): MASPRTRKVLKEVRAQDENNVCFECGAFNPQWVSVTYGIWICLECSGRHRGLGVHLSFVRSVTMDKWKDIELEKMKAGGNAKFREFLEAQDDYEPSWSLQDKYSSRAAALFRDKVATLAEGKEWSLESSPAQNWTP
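material = rat Arfgap1 catalytic domain, aa 1-136 | also added = human ARF1(Δ1-17)-GTP substrate | compound dosing = one concentration, 16.5 µM, DMSO 1.26% | times = GTP hydrolysis reaction 2 h at 25 °C | measured by = FP, GDP Alexa 633 tracer displaced from anti-GDP antibody, 620/688 nm | evaluation = percent inhibition of Arfgap1-stimulated GTP hydrolysis | replication = single well per compound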
SMARCA2 act: SMARCA2 (BRM) function activators, primary screen, cell-based, luminescence, high throughput | AID 652017, 2013 | actives 1% (n = 370,000) | MG213 cells, MMTV-luciferase reporter, dexamethasone, overnight | activation, % at 9.1 µM; in the data active means activation above about 7.8%;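 further: 0% = vehicle wells and 100% = reference activator wells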
The depositor's hits bear a star; u = inconclusive; x = no result shown.

SMILES | esBAF inh | ASAP1 GAP inh | ARFGAP1 inhibitor | SMARCA2 act
COc1cccc(C(=O)N=c2sc3c(C)ccc(OC)c3n2C)c1 | 48* | -6 | -2 | 0
Cc1cc(N)n2ncc(-c3ccc(Cl)cc3)c2n1 | x | -8 | 14 | 7
CO[C@@H]1CN(C)C(=O)c2ccc(NC(C)=O)cc2OC[C@@H](C)N(Cc2ccc(F)cc2)C[C@H]1C | -4 | x | x | x
COc1ccccc1-c1ccc([C@H]2[C@@H](C#N)N(C(=O)C3CC3)[C@H]2CO)cc1 | 9 | x | x | x
C[C@@H]1CN([C@H](C)CO)C(=O)c2cccc(NC(=O)Nc3ccc(F)cc3)c2O[C@H]1CN(C)Cc1ccc2c(c1)OCO2 | 2 | x | x | x
COCCN(C(=O)CCC(=O)Nc1cc(C)on1)C(C(=O)NC(C)(C)C)c1ccccc1Cl (configuration not stated) | -1 | -8 | -5 | 7.8*
CCOc1ccc(-c2nnc(N)s2)cc1 | 60* | -11 | 5 | 3
CC1=CCC(COC(=O)Nc2ccccc2)CC1 (configuration not stated) | 84* | 0 | -4 | 3
C[C@H](CO)N1C[C@H](C)[C@H](CN(C)Cc2cncnc2)Oc2cc(C#CC3CCCC3)ccc2S1(=O)=O | -2 | x | x | x
COc1cccc(-c2ccc3nccn3c2)c1 | 49* | -12 | -2 | -1
CO[C@@H]1CN(C)C(=O)c2ccc(NC(=O)c3ccccn3)cc2OC[C@@H](C)N(C(=O)Nc2ccccc2Cl)C[C@H]1C | -2 | x | x | x
COc1ccc(/C=N/NC(=O)c2cccc(NC(C)=O)c2)c(OC)c1 | x | 6 | 0 | 2
COc1cccc(C(=O)Nc2cc3c(cc2Cl)OCCCO3)c1 | x | 3 | -8 | 4
Cc1ccc(C(=O)Nc2nc(C(C)(C)C)cs2)s1 | 66* | -1 | 13 | 1
COc1ccc(NC(=O)N(C)C[C@@H]2Oc3ccc(NC(=O)NC4CCCCC4)cc3CC(=O)N([C@H](C)CO)C[C@H]2C)cc1 | 7 | x | x | x
O=C(Cc1ccc(Cl)cc1)Nc1ccc(N2CCN(C(=O)c3ccco3)CC2)cc1 | -3 | 6 | 4 | -2
O=C(Nc1cccc2ccccc12)c1ccc(OC(=S)N2CCOCC2)cc1 | 45* | 1 | 2 | 7
O=C(c1cnsn1)N1CCC(CO)(Cc2cccc(F)c2)CC1 | 70* | -7 | 0 | 2
Cc1ccc(/C=C/C(=O)NCc2cccs2)cc1 | 46* | 3 | -3 | 3
COc1ccc(NC(=O)c2cc3sccc3n2Cc2ccc(F)cc2)cc1OC | 65* | 15 | 2 | 4
Cc1csc(NC(=O)CSc2nnc(-c3ccoc3C)o2)n1 | 43* | 1 | 4 | 3
O=C(O)c1sc2cc(C(F)(F)F)cnc2c1-c1ccccc1 | 3 | 25* | 12 | 1
O=C(NNC1=C(C(=O)C(F)(F)F)CCC1)c1cccc(Cl)c1 | 11 | -7 | 6 | 3
COc1ccc(CCNC(=O)CN2C(=O)CSc3ccc(S(=O)(=O)N4CCOCC4)cc32)cc1OC | -4 | -16 | 11 | 1
O/C(=C\c1nc2ccccc2[nH]1)c1cccs1 | 42* | -2 | 4 | 2
SMILES | esBAF inh | ASAP1 GAP inh | ARFGAP1 inhibitor | SMARCA2 act
O=C(CCc1nnc(-c2ccccc2)o1)NC1CCCCC1 | 48* | -6 | 3 | -2
COc1ccc2c(c1)c(=O)c(C(=O)c1ccccc1)cn2Cc1ccccc1 | -5 | 7 | -13 | -2
CN(C)CCCNC(=O)C[C@H]1CC[C@@H](NC(=O)c2ccccc2F)[C@H](CO)O1 | -1 | x | x | x
O=C(Nc1ccc2nc(-c3ccc(Br)o3)[nH]c2c1)c1cccs1 | 49* | 13 | 5 | 3
COc1ccc(S(=O)(=O)N(C)C[C@@H]2OCCCC[C@@H](C)Oc3ccc(NS(=O)(=O)c4ccccc4)cc3C(=O)N([C@@H](C)CO)C[C@@H]2C)cc1 | 15 | x | x | x
Cn1nccc1-c1ccc(C(=O)Nc2cccc(NS(C)(=O)=O)c2)c2occc12 | 46* | -1 | -1 | -3
Cc1noc(C)c1S(=O)(=O)N(C)C[C@@H]1Oc2c(cccc2N(C)C)C(=O)N([C@H](C)CO)C[C@H]1C | 2 | x | x | x
O=C(Nc1nc(-c2ccc(Cl)s2)cs1)c1ccccc1 | 50* | 5 | 11 | -4
O=C1C(C=NCc2ccccn2)=C(O)c2ccccc21 | 73* | 2 | 4 | 7
c1ccc(OCCNc2ccn3nc(-c4cccs4)cc3n2)cc1 | 64* | 5 | 4 | -7
c1csc(-c2ccc3ccccc3n2)c1 | 43* | -11 | -21 | 5
Cc1noc(C)c1S(=O)(=O)N(C)C[C@@H]1OCc2cn(nn2)CCCC(=O)N([C@H](C)CO)C[C@@H]1C | 1 | x | x | x
C[C@@H]1CCCCO[C@H](CN(C)Cc2ccncc2)[C@@H](C)CN([C@@H](C)CO)C(=O)c2cc(N(C)C)ccc2O1 | -3 | x | x | x
CC1(C)NC(=O)N(CCCCOc2ccc3ccccc3c2Cl)C1=O | 53* | 1 | 16 | 0
Cc1cc(C)c2nc(N3C(=O)C(O)=C(C(=O)c4ccco4)C3c3ccc(O)cc3)sc2c1 (configuration not stated) | 11 | -2 | -8 | 1
c1ccc2c(COn3nnc4ccccc43)cccc2c1 | 56* | 3 | 3 | 5
c1ccc(-c2nccc(-c3ccc4c(c3)OCO4)n2)cc1 | 51* | 1 | 0 | 1
COc1cc(C(O)c2nc(-c3ccc4ccccc4c3)cs2)ccc1F (configuration not stated) | 21 | 22 | 19 | -3
Cc1noc(C)c1S(=O)(=O)Nc1ccc2c(c1)C(=O)N([C@@H](C)CO)C[C@@H](C)[C@H](CN(C)Cc1ccc3c(c1)OCO3)OCCCC[C@@H](C)O2 | -1 | x | x | x
O=C(O)c1cccc([N+](=O)[O-])c1C(=O)Nc1ccc2ccccc2c1 | 12 | 11 | 4 | 2
Cn1c(C(=O)Nc2ccc3c(c2)OCO3)cc2sccc21 | 33 | -4 | -2 | 3
O=C(NCc1cccc(Cl)c1)c1ccc(-c2cccnc2)c2ccoc12 | 25 | 2 | 5 | 0
C[C@H](CO)N1C[C@H](C)[C@@H](CN(C)Cc2ccc3c(c2)OCO3)OCCCC[C@H](C)Oc2ccc(NC(=O)c3ccncc3)cc2C1=O | -4 | x | x | x
O=C(NCCc1ccccc1)c1cc(-c2ccco2)on1 | 37 | 15 | 0 | 0
Cc1ccc2c(c1)COc1c3ccc(C(=O)N[C@@H](C)CO)cc3nn1-2 | 62* | 9 | -2 | 4
Cc1cccc(-n2ncc3c(NCCCO)ncnc32)c1 | 21 | 12 | -3 | 7.9*
Cc1cccc(OCCCn2c(=O)oc3ccccc32)c1 | 48* | -4 | -1 | -3
CC(=O)N(C)c1ccc(NC(=O)Nc2ccccc2C)cc1 | 31 | 14 | 5 | 5

From PubChem BioAssay
